Data on five molecules can be found in ChEMBL document CHEMBL3259710, “C-ring cannabinoid lactones: a novel cannabinergic chemotype” (ACS Med Chem Lett, 2014).

Data set [1] concerns the target Cannabinoid receptor 2 (Homo sapiens, UniProt P34972). The data set is described as follows: Displacement of [3H]CP55940 from human […] CB2 receptor expressed in HEK293 cells. In kind it is cell-based. In short, it runs like this: (§1)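 Competition binding against [3H]CP-55,940. CB1 membranes came from rat brain; CB2 membranes came from HEK293 cells expressing mouse or human CB2. Ki was taken from competition curves by nonlinear regression. Three independent experiments were run in duplicate, and Ki is the mean of the three.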
(In a radioligand displacement assay an active substance lowers the binding of a labelled ligand.)

Data set [2] deals with Cannabinoid receptor 2 (Mus musculus, UniProt P47936). Kind of data set: Displacement of [3H]CP55940 from mouse […] CB2 receptor expressed in HEK293 cells. In kind it is cell-based. Put shortly:
as §1

The target of data set [3] is T1, Cannabinoid receptor 1 (Rattus norvegicus, UniProt P20272). The data set is described as follows: Displacement of [3H]CP55940 from rat brain CB1 receptor. In short, it runs like this: as §1
Data set [4] is described as follows: Selectivity ratio of Ki for human CB2 receptor to Ki for rat CB1 receptor.
Data set [5] in a line: Selectivity ratio of Ki for mouse […] CB2 receptor to Ki for rat CB1 receptor.
For data set [6], the target named is Cannabinoid receptor 1 (Rattus norvegicus) (UniProt P20272). The data set is described as follows: Agonist activity at rat CB1 receptor expressed in HEK293 cells assessed as maximum inhibition of forskolin-induced cAMP level. In kind it is functional, cell-based. Background: Changes in cAMP serve as a functional read-out for many G protein-coupled receptors.

For data set [7], the target named is T1, Cannabinoid receptor 1. The data set is described as follows: Agonist activity at rat CB1 receptor expressed in HEK293 cells assessed as inhibition of forskolin-induced cAMP level. In kind it is functional, cell-based.
The nature of data set [8]: Half life in mouse plasma. The format is ADME, cell-free. Put shortly:
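The compound was incubated in vitro with mouse plasma to test esterase hydrolysis to its acid metabolite. Half-life of the parent compound was determined.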

Each structure is given as a SMILES string.

T1 sequence (P20272 whole entry): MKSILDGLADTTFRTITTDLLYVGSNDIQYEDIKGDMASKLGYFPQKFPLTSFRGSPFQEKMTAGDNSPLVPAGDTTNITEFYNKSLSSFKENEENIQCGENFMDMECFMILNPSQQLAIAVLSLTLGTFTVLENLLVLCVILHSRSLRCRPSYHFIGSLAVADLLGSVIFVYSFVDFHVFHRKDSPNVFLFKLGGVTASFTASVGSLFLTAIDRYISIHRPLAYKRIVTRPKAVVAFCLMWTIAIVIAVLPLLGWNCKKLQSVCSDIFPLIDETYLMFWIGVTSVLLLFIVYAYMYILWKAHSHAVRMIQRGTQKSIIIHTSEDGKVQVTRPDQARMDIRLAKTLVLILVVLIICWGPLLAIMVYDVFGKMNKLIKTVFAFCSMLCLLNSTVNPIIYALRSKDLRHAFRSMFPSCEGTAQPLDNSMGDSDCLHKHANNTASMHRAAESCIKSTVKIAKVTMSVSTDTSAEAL
Chain of Cannabinoid receptor 2 (Homo sapiens, UniProt P34972) (P34972 whole entry): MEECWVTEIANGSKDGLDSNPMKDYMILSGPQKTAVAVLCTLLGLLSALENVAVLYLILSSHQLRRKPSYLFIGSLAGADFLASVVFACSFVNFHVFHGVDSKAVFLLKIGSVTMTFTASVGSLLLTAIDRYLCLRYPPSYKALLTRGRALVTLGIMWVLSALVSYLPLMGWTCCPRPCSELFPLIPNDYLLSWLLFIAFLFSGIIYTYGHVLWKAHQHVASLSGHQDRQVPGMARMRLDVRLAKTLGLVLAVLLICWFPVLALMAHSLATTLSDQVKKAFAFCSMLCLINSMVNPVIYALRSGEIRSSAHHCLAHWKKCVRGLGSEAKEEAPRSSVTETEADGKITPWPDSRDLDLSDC
Chain of Cannabinoid receptor 2 (Mus musculus, UniProt P47936) (P47936 whole entry): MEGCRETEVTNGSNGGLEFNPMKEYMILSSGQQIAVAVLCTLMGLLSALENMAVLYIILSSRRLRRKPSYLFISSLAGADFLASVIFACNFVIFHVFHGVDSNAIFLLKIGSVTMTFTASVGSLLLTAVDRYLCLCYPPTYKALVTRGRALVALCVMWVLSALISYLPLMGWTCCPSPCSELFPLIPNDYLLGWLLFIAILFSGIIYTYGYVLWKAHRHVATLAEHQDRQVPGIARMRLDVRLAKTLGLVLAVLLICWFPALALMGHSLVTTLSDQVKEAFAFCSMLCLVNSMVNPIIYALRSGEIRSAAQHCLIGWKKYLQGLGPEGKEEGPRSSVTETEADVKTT
Chain of Cannabinoid receptor 1 (Rattus norvegicus) (P20272 whole entry): as the sequence (P20272 whole entry) above

As a reminder, the Ki is a measure of affinity in units of concentration, obtained from inhibition or displacement. High values mean lower affinity, low ones higher affinity. For `CCCCCCC(C)(C)c1cc(O)c2c(c1)OC(C)(C)[C@@H]1CCOC(=O)C[C@@H]21`, the Ki on Cannabinoid receptor 2 [1] worked out at 94 nM.

`CCCCCCC(C)(C)c1cc(O)c2c(c1)OC(C)(C)[C@H](CCO)[C@H]2CC(=O)O`: the inhibition constant (Ki) at Cannabinoid receptor 2 [2], at Cannabinoid receptor 1 [3] and on Cannabinoid receptor 2 [1] was more than 1000 nM each time.

In general, inhibition refers to the relative decrease from the control value, in per cent. By EC50 is commonly meant the concentration at which the effect is half-maximal. In the case of `CCCCCCC(C)(C)c1cc(O)c2c(c1)OC(C)(C)[C@@H]1CCC(=O)OC[C@@H]21`, the Ratio Ki in data set [4] was found to be 11; in data set [5] it was 170. In addition, the inhibition in data set [6] came to 41%. In addition, the Ki on Cannabinoid receptor 2 [2] stood at 792 nM; at Cannabinoid receptor 1 [3] it was 4.6 nM; at Cannabinoid receptor 2 [1] it was 52 nM. In addition, the concentration for a half-maximal effect (EC50) at Cannabinoid receptor 1 [7] amounted to 184 nM.

Take `CCCCCc1cc(O)c2c(c1)OC(C)(C)[C@@H]1CCC(C)=C[C@@H]21` [DRONABINOL]: the affinity on Cannabinoid receptor 2 [2] corresponds to a Ki of 40 nM.

For orientation: half-life means how long it takes for the measured level to halve. Take `CCCCCCC(C)(C)c1cc(O)c2c(c1)OC(C)(C)[C@H](CCC(=O)O)[C@H]2CO`: the inhibition constant Ki at Cannabinoid receptor 2 [2], at Cannabinoid receptor 1 [3] and on Cannabinoid receptor 2 [1] was more than 1000 nM in each case. Also, the half-life in data set [8] came to 15.1 min.
